In ChEMBL document CHEMBL1158182, “Antifungal activity of chalcones: a mechanistic study using various yeast strains” (Eur J Med Chem, 2008):
≈ marks a conversion by molar mass, not a printed value.

What was measured:
Assay type in all cases: functional
[1] = system: Ogataea angusta; experiment: Antifungal activity against Hansenula polymorpha M2 with met2 genotype by agar dilution method
Method in brief: (§1)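 H. polymorpha strains were tested by agar dilution on rich YPD agar at 37 °C. Compound stocks in 96% EtOH were mixed into the medium to give […]. Cells were suspended in water, serially diluted to 10^9, 10^7, 10^5 and 10^3 cells/ml, and applied to the agar with a metal replicator. MIC was read from growth.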

[2] = system: Kluyveromyces lactis; experiment: Antifungal activity against Kluyveromyces lactis 1-6A with MATalpha uraA lys arg genotype by agar dilution method
Method in brief: (§2)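 S. cerevisiae and K. lactis strains were tested by agar dilution on rich YPD agar at 30 °C. Compound stocks in 96% EtOH were added to the medium to give […]. Cells were suspended in water, serially diluted to 10^9–10^3 cells/ml, and plated with a metal replicator. MIC was read from growth.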

[3] = system: Ogataea angusta; experiment: Antifungal activity against Hansenula polymorpha CD2 with ade1 leu2 cds2 genotype by agar dilution method; method in brief: as §1
[4] = system: Saccharomyces cerevisiae; experiment: Antifungal activity against diploid Saccharomyces cerevisiae 29a by agar dilution method; method in brief: as §2
[5] = system: Ogataea angusta; experiment: Antifungal activity against Hansenula polymorpha WA1 with ade1 leu2 gsh1 genotype by agar dilution method
Method in brief: (§3)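 MICs by agar dilution on rich YPD medium. Compounds were added from 96% EtOH stocks to give final agar concentrations of 20 to 50 (units as printed in the source). Cells were suspended in water, serially diluted to 10^9, 10^7, 10^5 and 10^3 cells/ml, and spotted onto agar with a metal replicator. Incubation was at 37 °C for H. polymorpha and 30 °C for S. cerevisiae.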

[6] = system: Ogataea angusta; experiment: Antifungal activity against Hansenula polymorpha M4 with met4 genotype by agar dilution method; method in brief: as §1
[7] = system: Saccharomyces cerevisiae; experiment: Antifungal activity against haploid Saccharomyces cerevisiae 1169 by agar dilution method; method in brief: as §2
[8] = system: Ogataea angusta; experiment: Antifungal activity against Hansenula polymorpha D22 with arg1/arg1 ade1/ADE1 leu2/leu2 URA3/ura3 CYS1/cys1 genotype by agar dilution method; method in brief: as §1
[9] = system: Saccharomyces cerevisiae; experiment: Antifungal activity against haploid Saccharomyces cerevisiae 10560-6B by agar dilution method; method in brief: as §2
[10] = system: Ogataea angusta; experiment: Antifungal activity against Hansenula polymorpha CRD2 with leu2 CDR2 genotype by agar dilution method; method in brief: as §1
[11] = system: Saccharomyces cerevisiae; experiment: Antifungal activity against haploid Saccharomyces cerevisiae YSH1171 by agar dilution method; method in brief: as §2
[12] = system: Kluyveromyces lactis; experiment: Antifungal activity against Kluyveromyces lactis 2-19B with MATalpha ura lys arg genotype by agar dilution method; method in brief: as §2
[13] = system: Kluyveromyces lactis; experiment: Antifungal activity against Kluyveromyces lactis 2-18B with MATalpha metA1 ura3 leu2 genotype by agar dilution method; method in brief: as §2
[14] = system: Ogataea angusta; experiment: Antifungal activity against Hansenula polymorpha CD1 with ade1 leu2 cds1 genotype by agar dilution method; method in brief: as §1
[15] = system: Ogataea angusta; experiment: Antifungal activity against Hansenula polymorpha WT1 with ade1 ura3 genotype by agar dilution method; method in brief: as §1
[16] = system: Saccharomyces cerevisiae; experiment: Antifungal activity against haploid Saccharomyces cerevisiae 1S by agar dilution method; method in brief: as §2
[17] = system: Saccharomyces cerevisiae; experiment: Antifungal activity against haploid Saccharomyces cerevisiae Sigma 1278b by agar dilution method; method in brief: as §2
[18] = system: Ogataea angusta; experiment: Antifungal activity against Hansenula polymorpha MC1 with met2 cys1 genotype by agar dilution method; method in brief: as §1
[19] = system: Ogataea angusta; experiment: Antifungal activity against Hansenula polymorpha AS1 with arg1 gsh2delta genotype by agar dilution method; method in brief: as §1
[20] = system: Saccharomyces cerevisiae; experiment: Antifungal activity against haploid Saccharomyces cerevisiae 2180 by agar dilution method; method in brief: as §2
[21] = system: Saccharomyces cerevisiae; experiment: Antifungal activity against haploid Saccharomyces cerevisiae FY4 by agar dilution method; method in brief: as §2
[22] = system: Saccharomyces cerevisiae; experiment: Antifungal activity against diploid Saccharomyces cerevisiae 1a by agar dilution method; method in brief: as §2
[23] = system: Ogataea angusta; experiment: Antifungal activity against Hansenula polymorpha R3 with rgh3 genotype by agar dilution method; method in brief: as §1
[24] = system: Ogataea angusta; experiment: Antifungal activity against Hansenula polymorpha WT2 with ade1 met6 genotype by agar dilution method; method in brief: as §1
[25] = system: Ogataea angusta; experiment: Antifungal activity against Hansenula polymorpha AU05 with ade3 ura3 genotype by agar dilution method; method in brief: as §1
[26] = system: Ogataea angusta; experiment: Antifungal activity against Hansenula polymorpha CD3 with ade1 leu2 cds3 genotype by agar dilution method; method in brief: as §1
[27] = system: Ogataea angusta; experiment: Antifungal activity against Hansenula polymorpha 2b with arg1 ade1 leu2 genotype by agar dilution method; method in brief: as §1
[28] = system: Ogataea angusta; experiment: Antifungal activity against Hansenula polymorpha 2a with arg1 leu2 ura3 cys1 genotype by agar dilution method; method in brief: as §1
[29] = system: Saccharomyces cerevisiae; experiment: Antifungal activity against haploid Saccharomyces cerevisiae YSH1170 by agar dilution method; method in brief: as §2
[30] = system: Saccharomyces cerevisiae; experiment: Antifungal activity against diploid Saccharomyces cerevisiae PV-3 by agar dilution method; method in brief: as §3
[31] = system: Saccharomyces cerevisiae; experiment: Antifungal activity against diploid Saccharomyces cerevisiae PV-2 by agar dilution method; method in brief: as §3
[32] = system: Ogataea angusta; experiment: Antifungal activity against Hansenula polymorpha CTA1 with leu2 cat1 genotype by agar dilution method; method in brief: as §3
[33] = system: Saccharomyces cerevisiae; experiment: Antifungal activity against haploid Saccharomyces cerevisiae D3C by agar dilution method; method in brief: as §3

| Structure (SMILES) | MIC [1] | MIC [2] | MIC [3] | MIC [4] | MIC [6] | MIC [7] | MIC [8] | MIC [9] | MIC [10] | MIC [11] | MIC [12] | MIC [13] | MIC [14] | MIC [15] | MIC [16] | MIC [17] | MIC [18] | MIC [19] | MIC [20] | MIC [21] | further results |
| --- | --- | --- | --- | --- | --- | --- | --- | --- | --- | --- | --- | --- | --- | --- | --- | --- | --- | --- | --- | --- | --- |
| COc1ccc(/C=C/C(=O)c2ccccc2)cc1O | > 40 µg/mL | 25 µg/mL (≈ 98.3 µM) | > 40 µg/mL | > 40 µg/mL | > 40 µg/mL | > 40 µg/mL | > 40 µg/mL | > 40 µg/mL | > 40 µg/mL | > 40 µg/mL | 25 µg/mL (≈ 98.3 µM) | 25 µg/mL (≈ 98.3 µM) | > 40 µg/mL | > 40 µg/mL | > 40 µg/mL | > 40 µg/mL | 30 µg/mL (≈ 118 µM) | 30 µg/mL (≈ 118 µM) | > 40 µg/mL | > 40 µg/mL | MIC [5]: 30 µg/mL (≈ 118 µM); MIC [22]: > 40 µg/mL; MIC [23]: > 40 µg/mL; MIC [24]: > 40 µg/mL; MIC [25]: > 40 µg/mL; MIC [26]: > 40 µg/mL; MIC [27]: > 40 µg/mL; MIC [28]: 30 µg/mL (≈ 118 µM); MIC [29]: 35 µg/mL (≈ 138 µM) |
| O=C(/C=C/c1ccc(O)cc1)c1ccc(Cl)cc1 | > 40 µg/mL | > 40 µg/mL | > 40 µg/mL | > 40 µg/mL | > 40 µg/mL | > 40 µg/mL | > 40 µg/mL | > 40 µg/mL | 40 µg/mL (≈ 155 µM) | > 40 µg/mL | 35 µg/mL (≈ 135 µM) | 35 µg/mL (≈ 135 µM) | > 40 µg/mL | > 40 µg/mL | > 40 µg/mL | > 40 µg/mL | 30 µg/mL (≈ 116 µM) | 30 µg/mL (≈ 116 µM) | > 40 µg/mL | > 40 µg/mL | MIC [30]: 35 µg/mL (≈ 135 µM); MIC [5]: 30 µg/mL (≈ 116 µM); MIC [31]: 35 µg/mL (≈ 135 µM); MIC [22]: 35 µg/mL (≈ 135 µM); MIC [23]: 40 µg/mL (≈ 155 µM); MIC [24]: > 40 µg/mL; MIC [25]: > 40 µg/mL; MIC [26]: > 40 µg/mL; MIC [27]: > 40 µg/mL; MIC [28]: 35 µg/mL (≈ 135 µM); MIC [29]: > 40 µg/mL |
| O=C(/C=C/c1cccc(O)c1)c1ccc(Cl)cc1 | 25 µg/mL (≈ 96.6 µM) | < 20 µg/mL | < 20 µg/mL | 25 µg/mL (≈ 96.6 µM) | 25 µg/mL (≈ 96.6 µM) | 20 µg/mL (≈ 77.3 µM) | < 20 µg/mL | 15 µg/mL (≈ 58 µM) | < 20 µg/mL | 18 µg/mL (≈ 69.6 µM) | < 20 µg/mL | < 20 µg/mL | < 20 µg/mL | 25 µg/mL (≈ 96.6 µM) | 20 µg/mL (≈ 77.3 µM) | 15 µg/mL (≈ 58 µM) | < 20 µg/mL | < 20 µg/mL | 16 µg/mL (≈ 61.8 µM) | 18 µg/mL (≈ 69.6 µM) | MIC [30]: 15 µg/mL (≈ 58 µM); MIC [32]: 25 µg/mL (≈ 96.6 µM); MIC [33]: 20 µg/mL (≈ 77.3 µM); MIC [31]: 18 µg/mL (≈ 69.6 µM); MIC [22]: 20 µg/mL (≈ 77.3 µM); MIC [23]: < 20 µg/mL; MIC [24]: < 20 µg/mL; MIC [25]: 25 µg/mL (≈ 96.6 µM); MIC [26]: < 20 µg/mL; MIC [27]: 25 µg/mL (≈ 96.6 µM); MIC [28]: < 20 µg/mL; MIC [29]: 15 µg/mL (≈ 58 µM) |
| O=C(/C=C/c1cccc(O)c1)c1ccccc1 [3-HYDROXY CHALCONE] | 25 µg/mL (≈ 111 µM) | < 20 µg/mL | 25 µg/mL (≈ 111 µM) | 25 µg/mL (≈ 111 µM) | 30 µg/mL (≈ 134 µM) | 30 µg/mL (≈ 134 µM) | 25 µg/mL (≈ 111 µM) | 25 µg/mL (≈ 111 µM) | 20 µg/mL (≈ 89.2 µM) | 20 µg/mL (≈ 89.2 µM) | < 20 µg/mL | < 20 µg/mL | 25 µg/mL (≈ 111 µM) | 35 µg/mL (≈ 156 µM) | 25 µg/mL (≈ 111 µM) | 25 µg/mL (≈ 111 µM) | 20 µg/mL (≈ 89.2 µM) | 20 µg/mL (≈ 89.2 µM) | 25 µg/mL (≈ 111 µM) | 25 µg/mL (≈ 111 µM) | MIC [30]: 25 µg/mL (≈ 111 µM); MIC [5]: < 20 µg/mL; MIC [32]: 35 µg/mL (≈ 156 µM); MIC [33]: 25 µg/mL (≈ 111 µM); MIC [31]: 25 µg/mL (≈ 111 µM); MIC [22]: 25 µg/mL (≈ 111 µM); MIC [23]: 20 µg/mL (≈ 89.2 µM); MIC [24]: 25 µg/mL (≈ 111 µM); MIC [25]: 35 µg/mL (≈ 156 µM); MIC [26]: 25 µg/mL (≈ 111 µM); MIC [27]: 25 µg/mL (≈ 111 µM); MIC [28]: 25 µg/mL (≈ 111 µM); MIC [29]: 25 µg/mL (≈ 111 µM) |
